Activity calls are given as the source filed them. The rule behind the calls is not given here.
Experiments:
[1] = Cytotoxicity against human HepG2.2.15 cells assessed as reduction in cell viability after 3 days by MTS assay; conditions: read-out: TC50
[2] = Antiviral activity against Hepatitis B virus in human HepG2.2.15 cells assessed as inhibition of HBsAg secretion by EIA
[3] = Antiviral activity against Hepatitis B virus in human HepG2.2.15 cells assessed as inhibition of viral DNA replication by RT-PCR method
[4] = Antiviral activity against Hepatitis B virus subtype adw2 infected in human HepG2.2.15 cells assessed as inhibition of HBeAg secretion by EIA
[5] = Selectivity index, ratio of TC50 for human HepG2.2.15 cells to IC50 for Hepatitis B virus subtype adw2 infected in human HuH7 cells assessed as inhibition of HBsAg secretion
[6] = Selectivity index, ratio of TC50 for human HepG2.2.15 cells to IC50 for Hepatitis B virus subtype adw2 infected in human HepG2.2.15 cells assessed as inhibition of HBeAg secretion
[7] = Selectivity index, ratio of TC50 for human HepG2.2.15 cells to IC50 for Hepatitis B virus subtype adw2 infected in human HuH7 cells assessed as inhibition of viral DNA replication
[8] = Antiviral activity against Hepatitis B virus subtype adw2 infected in human HuH7 cells assessed as reduction in HBcAg level at 5 ug/ml after 2 days by immunoblot method relative to control; type: functional
How it was run: (§1)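 Huh7 cells were transfected with pHBV1.2 (1.2-fold HBV adw2 genome) for 2 days, then exposed to 2.5, 5 or 10 μg/mL for another 2 days. Whole-cell protein was extracted with protease inhibitors. SHBs, HBcAg and HBx were detected by immunoblot, with α-tubulin for comparison.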

[9] = Antiviral activity against Hepatitis B virus subtype adw2 infected in human HuH7 cells assessed as reduction in HBx level at 5 ug/ml after 2 days by immunoblot method relative to control; type: functional
How it was run: as §1

[10] = tested on: Hepatitis B virus subtype adw2; test: (§2) Antiviral activity against Hepatitis B virus subtype adw2 infected in human HuH7 cells assessed as inhibition of viral DNA replication by RT-PCR method; type: functional, cell-based
[11] = tested on: Hepatitis B virus subtype adw2; test: Antiviral activity against Hepatitis B virus subtype adw2 infected in human HepG2.2.15 cells assessed as inhibition of HBsAg secretion by EIA
[12] = tested on: Hepatitis B virus subtype adw2; test: Antiviral activity against Hepatitis B virus subtype adw2 infected in human HepG2.2.15 cells assessed as inhibition of HBeAg secretion by EIA
[13] = as §2; type: functional, cell-based; conditions: Huh-7
[14] = Antiviral activity against Hepatitis B virus subtype adw2 in human HepG2.2.15 cells assessed as inhibition of viral DNA replication by RT-PCR method
[15] = Antiviral activity against Hepatitis B virus subtype adw2 infected in human HuH7 cells assessed as inhibition of HBsAg secretion by EIA; type: functional, cell-based; conditions: Huh-7
[16] = tested on: Hepatitis B virus subtype adw2; test: Antiviral activity against Hepatitis B virus subtype adw2 infected in human HuH7 cells assessed as inhibition of viral DNA replication at 10 uM after 2 days by RT-PCR method; type: functional, cell-based
How it was run: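 Huh7 cells transfected with pHBV1.2, a plasmid carrying 1.2-fold of the HBV adw2 genome, for 2 days, then treated for another 2 days. Secreted viral particles were isolated from the culture medium and extracellular HBV DNA quantified by real-time PCR against untreated or vehicle controls; n = 3.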

SMILES: C=C1C[C@@]23CC[C@H]4[C@@](C)(CCC[C@@]4(C)N)[C@@H]2CC[C@]1(O)C3
- CC50 at 72 h [1]: 169 µM
- IC50 [2]: 30.7 µM
- IC50 [3]: 35.8 µM
- IC50 [4]: 31.2 µM
- selectivity ratio [5]: 5.5
- selectivity ratio [6]: 5.4
- selectivity ratio [7]: 4.7

SMILES: Nc1ccn([C@@H]2CS[C@H](CO)O2)c(=O)n1 [LAMIVUDINE]
- fold change (FC) [8]: 0.21
- fold change (FC) [9]: 0.17
- CC50 at 72 h [1]: 2360 µM
- IC50 [3]: 108 µM
- selectivity ratio [7]: 22

SMILES: C=C1C[C@@]23CC[C@H]4[C@@](C)(CCC[C@@]4(C)NC(=O)c4cccs4)[C@@H]2CC[C@]1(O)C3
- inhibition [10]: Active
- inhibition [11]: Active
- inhibition [12]: Active

SMILES: C=C1C[C@@]23CC[C@H]4[C@@](C)(CCC[C@@]4(C)N=C=O)[C@@H]2CC[C@]1(O)C3
- IC50 [13]: 30 µM
- CC50 at 72 h [1]: 337 µM
- IC50 [2]: 19.1 µM
- IC50 [4]: 28.5 µM
- selectivity ratio [5]: 17.6
- selectivity ratio [6]: 11.8
- selectivity ratio [7]: 11.2

SMILES: C=C1C[C@@]23CC[C@H]4[C@@](C)(CCC[C@@]4(C)NC(=O)CCC)[C@@H]2CC[C@]1(O)C3
- inhibition [11]: Active
- inhibition [12]: Active

SMILES: C=C1C[C@@]23CC[C@H]4[C@@](C)(CCC[C@@]4(C)NC(=O)Nc4ccc(F)cc4)[C@@H]2CC[C@]1(O)C3
- inhibition [11]: Active
- inhibition [12]: Active

SMILES: C=C1C[C@@]23CC[C@H]4[C@@](C)(CCC[C@@]4(C)NC(=O)c4ccc(OC)cc4)[C@@H]2CC[C@]1(O)C3
- inhibition [10]: Active
- inhibition [11]: Active
- inhibition [12]: Active

SMILES: C=C1C[C@@]23CC[C@H]4[C@@](C)(CCC[C@@]4(C)NC(=O)c4ccc(Br)cc4)[C@@H]2CC[C@]1(O)C3
- inhibition [10]: Active
- inhibition [11]: Active
- inhibition [12]: Active

SMILES: C=C1C[C@@]23CC[C@H]4[C@@](C)(CCC[C@@]4(C)NC(=O)Nc4ccc(C)cc4)[C@@H]2CC[C@]1(O)C3
- IC50 [2]: 59.6 µM

SMILES: C=C1C[C@@]23CC[C@H]4[C@@](C)(CCC[C@@]4(C)NC(=O)CC)[C@@H]2CC[C@]1(O)C3
- inhibition [11]: Active
- inhibition [12]: Active

SMILES: C=C1C[C@@]23CC[C@H]4[C@@](C)(CCC[C@@]4(C)NC(=O)c4ccc(CC)cc4)[C@@H]2CC[C@]1(O)C3
- inhibition [10]: Active
- inhibition [11]: Active
- inhibition [12]: Active

SMILES: C=C1C[C@@]23CC[C@H]4[C@@](C)(CCC[C@@]4(C)NC(=O)CCCC)[C@@H]2CC[C@]1(O)C3
- inhibition [10]: Active
- inhibition [11]: Active
- inhibition [12]: Active

SMILES: C=C1C[C@@]23CC[C@H]4[C@@](C)(CCC[C@@]4(C)NC(=O)Nc4cc(OC)c(OC)c(OC)c4)[C@@H]2CC[C@]1(O)C3
- IC50 [2]: 11.7 to 14 µM
- IC50 [4]: 7.7 to 13.6 µM
- IC50 [14]: 6.3 µM

SMILES: C=C1C[C@@]23CC[C@H]4[C@@](C)(CCC[C@@]4(C)NC(=O)Nc4ccc(OC)c(OC)c4)[C@@H]2CC[C@]1(O)C3
- IC50 [2]: 11.7 to 14 µM
- IC50 [4]: 7.7 to 13.6 µM
- IC50 [14]: 14.3 µM

SMILES: C=C1C[C@@]23CC[C@H]4[C@@](C)(CCC[C@@]4(C)NC(=O)Nc4ccccc4)[C@@H]2CC[C@]1(O)C3
- IC50 [15]: 33.5 µM

SMILES: C=C1C[C@@]23CC[C@H]4[C@@](C)(CCC[C@@]4(C)NC(=O)c4ccc(I)cc4)[C@@H]2CC[C@]1(O)C3
- CC50 at 72 h [1]: 413 µM
- IC50 [2]: 14.2 µM
- IC50 [3]: 21.9 µM
- IC50 [4]: 23.9 µM
- selectivity ratio [5]: 29.1
- selectivity ratio [6]: 17.3
- selectivity ratio [7]: 18.8

SMILES: C=C1C[C@@]23CC[C@H]4[C@@](C)(CCC[C@@]4(C)NC(=O)c4ccc(C#N)cc4)[C@@H]2CC[C@]1(O)C3
- IC50 [15]: 8.3 µM
- CC50 at 72 h [1]: 125 µM
- IC50 [3]: 9 µM
- IC50 [4]: 13.6 µM
- selectivity ratio [5]: 15.1
- selectivity ratio [6]: 9.2
- selectivity ratio [7]: 13.9

SMILES: C=C1C[C@@]23CC[C@H]4[C@@](C)(CCC[C@@]4(C)NC(=O)Nc4ccc(OC)cc4)[C@@H]2CC[C@]1(O)C3
- IC50 [2]: 11.7 to 14 µM
- IC50 [4]: 7.7 to 13.6 µM
- IC50 [14]: 14.7 µM

SMILES: C=C1C[C@@]23CC[C@H]4[C@@](C)(CCC[C@@]4(C)NC(=O)c4ccccc4)[C@@H]2CC[C@]1(O)C3
- inhibition [10]: Active
- inhibition [11]: Active
- inhibition [12]: Active

SMILES: C=C1C[C@@]23CC[C@H]4[C@@](C)(CCC[C@@]4(C)NC(=O)c4ccc(Cl)cc4)[C@@H]2CC[C@]1(O)C3
- inhibition [10]: Active
- inhibition [11]: Active
- inhibition [12]: Active

SMILES: O=c1[nH]cc(F)c(=O)[nH]1 [FLUOROURACIL]
- CC50 at 72 h [1]: 228 µM

SMILES: C=C1C[C@@]23CC[C@H]4[C@@](C)(CCC[C@@]4(C)NC(=O)c4ccc(C)cc4)[C@@H]2CC[C@]1(O)C3
- inhibition [10]: Active
- inhibition [11]: Active
- inhibition [12]: Active

SMILES: COc1ccc(C[C@H]2NC[C@H](O)[C@H]2OC(C)=O)cc1
- inhibition [16]: inactive

SMILES: C=C1C[C@@]23CC[C@H]4[C@@](C)(CCC[C@@]4(C)NC(=O)c4ccc(OCC)cc4)[C@@H]2CC[C@]1(O)C3
- IC50 [15]: 2.7 µM
- CC50 at 72 h [1]: 56.3 µM
- IC50 [3]: 4 µM
- IC50 [4]: 3.4 µM
- selectivity ratio [5]: 20.9
- selectivity ratio [6]: 16.6
- selectivity ratio [7]: 14.1

SMILES: C=C1C[C@@]23CC[C@H]4[C@@](C)(CCC[C@@]4(C)NC(=O)Nc4ccc(Br)cc4)[C@@H]2CC[C@]1(O)C3
- inhibition [11]: Active
- inhibition [12]: Active

SMILES: C=C1C[C@@]23CC[C@H]4[C@@](C)(CCC[C@@]4(C)NC(C)=O)[C@@H]2CC[C@]1(O)C3
- inhibition [10]: Active
- inhibition [11]: Active
- inhibition [12]: Active

SMILES: C=C1C[C@@]23CC[C@H]4[C@@](C)(CCC[C@@]4(C)NC(=O)c4ccc(F)cc4)[C@@H]2CC[C@]1(O)C3
- inhibition [10]: Active
- inhibition [11]: Active
- inhibition [12]: Active

SMILES: C=C1C[C@@]23CC[C@H]4[C@@](C)(CCC[C@@]4(C)NC(=O)CCCCC)[C@@H]2CC[C@]1(O)C3
- inhibition [10]: Active
- inhibition [11]: Active
- inhibition [12]: Active

SMILES: C=C1C[C@@]23CC[C@H]4[C@@](C)(CCC[C@@]4(C)C(=O)O)[C@@H]2CC[C@]1(O)C3 [STEVIOL]
- IC50 [15]: 20.8 µM
- IC50 [13]: 19.9 µM
- CC50 at 72 h [1]: 474 µM
- IC50 [4]: 16.6 µM
- selectivity ratio [5]: 22.8
- selectivity ratio [6]: 28.6
- selectivity ratio [7]: 23.8

SMILES: C=C1C[C@@]23CC[C@H]4[C@@](C)(CCC[C@@]4(C)NC(=O)Nc4ccc(Cl)cc4)[C@@H]2CC[C@]1(O)C3
- IC50 [15]: 8 µM
- IC50 [4]: 5 µM
- IC50 [14]: 4.5 µM
- selectivity ratio [7]: 6.6
